Screening results: PubChem BioAssay, several laboratories
EBV gp42 block: Epstein-Barr virus gp42 inhibitors, primary screen, biochemical, uHTS, fluorescence polarization. Fluorescence polarization binding assay, mP read-out. Glycoprotein 42 (Epstein-Barr virus (strain AG876)), Q1HVG2. inhibition, % (tested at 21.74 µM). 0.42% of 220,000 active
Runt-CBFb FRET: inhibitors of RUNX1 Runt–CBFb binding, primary screen, biochemical, FRET, Cerulean-Runt, Venus-CBFb, uHTS. 0.46% of 220,000 active. inhibition, % at 20 µM. AID 1496, 2009. Runt-related transcription factor 1 (Homo sapiens) + Core-binding factor subunit beta …. Cerulean-Runt/Venus-CBFb FRET ratio 530/480, 1 h;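 active = inhibition over about 50% at 20 µM in the single-dose screen, limit read from the data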;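 also: 0% = DMSO wells and 100% = excess unlabeled CBFb competitor control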
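Assay system: Cerulean-tagged RUNX1 Runt domain (FRET donor) fusion protein / Amount: 100 nM each of Venus-CBFb and Cerulean-Runt domain / Medium: Tris buffer pH 7.5 with salts and BSA / Also added: Venus-CBFb 100 nM / Schedule: 1 h complex formation plus 1 h compound treatment, room temperature / Signal: FRET fluorescence / Read-out: loss of energy transfer signal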
RanGTP-Imp inh: inhibitors of RanGTP-importin-beta interaction, primary screen, biochemical, FRET, CFP-Ran, YFP-importin-beta, homogeneous | 1.1% of 300,000 active | Ran GTPase (GTP-bound) - importin-beta complex | inhibition, % (concentration not given with the values) | cell-free CFP-Ran/YFP-importin-beta FRET ratio;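 active = more than half of the replicate wells show a fall in the fluorescence ratio signal beyond about 16%, limit read from the data, passing the limit was not always enough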;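 also: 0% = DMSO wells and 100% = Ran loaded with GDP instead of GTP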
PKD1 inh: inhibitors of human PKD1 kinase, biochemical, fluorescence polarization | Serine/threonine-protein kinase D1 (Homo sapiens), Q15139 | AID 797, 2007 | 0.056% of 200,000 active | inhibition, % (concentration not given with the values) | PKD1 kinase fluorescence polarization assay
Runt-SMMHC FRET: inhibitors of RUNX1 Runt–CBFb-SMMHC binding, primary screen, biochemical, FRET, Cerulean-Runt, Venus-CBFb-SMMHC, uHTS | Cerulean-Runt/Venus-CBFb-SMMHC FRET ratio 530/480, 1 h | inhibition, % at 20 µM | 0.74% of 220,000 active | AID 1434, 2008;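 active = mean inhibition across duplicate retests at 20 µM reaching about 50%, limit read from the data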;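 also: 0% = DMSO wells and 100% = wells with excess untagged CBFb-SMMHC; inhibitors lower the FRET ratio by blocking Runt binding to CBFb-SMMHC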
MEX-5 binding: MEX-5 zinc finger RNA-binding disruptors – biochemical, C. elegans, fluorescence polarization, MLPCN library, primary screen | MEX-5/FITC-TCR2 RNA binding; hits give low values | activity score (negative = inhibition of binding), % at 10 µM | 0.38% of 300,000 active;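 active = inhibition past about -25% in most replicates, and total fluorescence under double the plate's negative control median, limit read from the data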;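 also: 0% = DMSO and -100% = 5 µM competing unlabeled TCR2 RNA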
An asterisk follows results filed as active. In the library only some 2% were active in any assay of this set; here they are far more common. Rule as the data show it, unless noted: active = inhibition above about 50%; inactive = the rest.

For COc1cc(OC)cc(C(=O)NCC(C)NC(=O)c2cc(OC)cc(OC)c2)c1 (stereo not drawn) the results were RanGTP-Imp inh -0.4 and MEX-5 binding -2.4.
`Cn1c(C(=O)NCC2CCCO2)cc2c(=O)n3ccccc3nc21` (stereo not drawn) gave EBV gp42 block -10.6, Runt-CBFb FRET 22.8, RanGTP-Imp inh 2.1, PKD1 inh -1.9, Runt-SMMHC FRET 60.8* and MEX-5 binding -2.8.
CC(C)C(NC(=O)OCc1ccccc1)C(=O)NCc1ccc(C(=O)O)cc1 (stereo not drawn) was read as EBV gp42 block 0.8, Runt-CBFb FRET -2.3, RanGTP-Imp inh -1.4, PKD1 inh -4.4, Runt-SMMHC FRET 4.8 and MEX-5 binding 1.2.
Fc1ccc(NC(=S)NCc2cccnc2)cc1 was read as EBV gp42 block -10.8, Runt-CBFb FRET 0.2, RanGTP-Imp inh 93.3*, PKD1 inh 1.2, Runt-SMMHC FRET -4.7 and MEX-5 binding 0.5.
COCCCN1C2=C(C(=O)CC(C)(C)C2)C(c2ccc(O)c(OC)c2)C2=C1CC(C)(C)CC2=O was read as RanGTP-Imp inh 0.1 and MEX-5 binding -1.4.
`CC(C)(C)c1ccc(C(=O)c2cn[nH]c2-c2ccccc2O)cc1` gave RanGTP-Imp inh 1.5 and MEX-5 binding 1.3.
For Nc1ccccc1-c1nc2ccccc2s1 the results were EBV gp42 block -10.4, Runt-CBFb FRET 21.6, RanGTP-Imp inh 4.9, PKD1 inh 6.3, Runt-SMMHC FRET 55.1* and MEX-5 binding -0.8.
Screening CN1CCc2c(C#N)c(N3CCCCC3)nc(NCc3ccccc3)c2C1 returned EBV gp42 block -2.2, Runt-CBFb FRET 11.0, RanGTP-Imp inh 3.6, PKD1 inh -5.8, Runt-SMMHC FRET 11.3 and MEX-5 binding -0.2.
For O=C(Nc1ccncc1)c1ccc(Cl)c(S(=O)(=O)N2CCCC2)c1 the results were RanGTP-Imp inh 2.7 and MEX-5 binding -0.5.
CCN1/C(=C2/SC(=S)N(NC(C)=O)C2=O)Sc2ccc(OC)cc21 was read as RanGTP-Imp inh 34.4* and MEX-5 binding -46.3*.
CCOC(=O)C1=C(C)N=C2SC(C(=O)OC)=CC(=O)N2C1c1ccc(OC)cc1 (stereo not drawn) was read as EBV gp42 block 10.4, RanGTP-Imp inh 0.8, PKD1 inh -0.6, Runt-SMMHC FRET -6.9 and MEX-5 binding 3.3.
Screening CCc1ccc2nc3nc(C)cc(C)c3c(N)c2c1 returned EBV gp42 block 6.9, Runt-CBFb FRET 9.8, RanGTP-Imp inh 149.2*, PKD1 inh -3.1, Runt-SMMHC FRET 43.7 and MEX-5 binding -5.7.
For CC1(C)CC(=O)C2=C(C1)N(CCN1CCOCC1)C1=C(C(=O)CC(C)(C)C1)C2c1cccc(F)c1 the results were EBV gp42 block -29.8, Runt-CBFb FRET 62.6*, RanGTP-Imp inh 129.5*, PKD1 inh -1.1, Runt-SMMHC FRET 77.6* and MEX-5 binding -2.8.
Screening Cc1ccc(C(=O)Oc2ccc3ccc(=O)oc3c2)cc1 returned RanGTP-Imp inh -1.5 and MEX-5 binding -0.3.
Screening Fc1ccc(NCc2cccnc2)cc1F returned EBV gp42 block 115.3*, Runt-CBFb FRET -1.2, RanGTP-Imp inh -1.3, PKD1 inh 1.9, Runt-SMMHC FRET -11.2 and MEX-5 binding inconclusive.
N#CC1=C(N)Oc2cc(N)ccc2C1c1cccc(F)c1 (stereo not drawn) was read as RanGTP-Imp inh 38.2* and MEX-5 binding 1.2.
`Cc1cc(Br)ccc1NC(=O)CSc1nnc(CN2CCOCC2)n1C` gave RanGTP-Imp inh -0.5 and MEX-5 binding 1.8.
For O=C(O)c1ccccc1-c1ccc(/C=C/c2cc(C(F)(F)F)[nH]c(=O)n2)o1 the results were EBV gp42 block -15.0, Runt-CBFb FRET 68.5*, RanGTP-Imp inh -463.7, PKD1 inh 7.7, Runt-SMMHC FRET 87.4* and MEX-5 binding inconclusive.
